Experimental data reported in ChEMBL document CHEMBL4138104, “Indole carboxylic acid esters of melampomagnolide B are potent anticancer agents against both hematological and solid tumor cells” (Eur J Med Chem, 2017).
pEC50: −log10 of the molar value. The source made the active and inactive calls. The calls are words filed in the database; no cut-off is given here.

Key:
Type in all cases: functional
Rattus norvegicus = species on record: Rattus norvegicus; experiment: Inhibition of colony formation of rat 9LSF cells at 5 to 20 uM after 48 hrs by colony formation assay
How it was run: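 9L-SF cells were seeded in 60 mm dishes to reach 50% confluence (6.65×10^4 cells/cm²) after 24 h. They were treated 48 h with drug serially diluted from DMSO stock (max 0.05% DMSO), then rinsed, trypsinized, counted and seeded in triplicate flasks for colonies. Lethally irradiated (25 Gy) feeders kept density at 2,000 cells/cm². Survival was normalized to control plating efficiency, with three experiments.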

[1] = Cytotoxicity against human M9-ENL1 cells assessed as reduction in cell viability by trypan blue staining-based assay
How it was run: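 M9-ENL1 AML cells (MLL-ENL-transduced human blood cells) plated at 10^6 cells/mL in alpha-MEM with 5% human plasma, 20% FBS, SCF, IL-3, IL-7 and FLT3. Drug diluted from DMSO stock into PBS, final DMSO ≤0.5%. After 24 h exposure, dead cells assessed by trypan blue and by flow cytometry (Annexin V/PI or Annexin V/7-AAD). Viability normalized to vehicle; EC50 from dose-response curves; triplicate.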

[2] = Potency index, ratio of melampomagnolide-B EC50 to compound EC50 for human M9-ENL1 cells
How it was run: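 M9-ENL1 AML cells, derived by MLL-ENL transduction of human blood cells, were plated at 10^6 cells/mL in alpha-MEM with 5% human plasma, 20% FBS, SCF, IL-3, IL-7 and FLT3 ligand. Exposure was 24 h. Non-apoptotic (Annexin V/7-AAD double-negative) fraction was normalized to vehicle, in triplicate, to give EC50. PTL and MMB were run as reference controls.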

| Structure (SMILES) | inhibition (Rattus norvegicus) | pEC50 [1] | Ratio IC50 [2] |
| --- | --- | --- | --- |
| C=C1C(=O)O[C@H]2[C@H]1CC/C(CO)=C\CC[C@@]1(C)O[C@@H]21 | Active |  |  |
| C=C1C(=O)O[C@@H]2[C@H]3O[C@]3(C)CC/C=C(/COC(=O)c3ccc4[nH]ccc4c3)CC[C@@H]12 |  | 5.52 | 2 - 20 |
| O=C(O)c1cc2ccccc2[nH]1 | Active |  |  |
| C=C1C(=O)O[C@@H]2[C@H]3O[C@]3(C)CC/C=C(/COC(=O)c3ccc4cc[nH]c4c3)CC[C@@H]12 |  | 5.60 | 2 - 20 |
| C=C1C(=O)O[C@@H]2[C@H]3O[C@]3(C)CC/C=C(/COC(=O)Cc3c[nH]c4ccccc34)CC[C@@H]12 |  | 5.40 | 2 - 20 |
| C=C1C(=O)O[C@@H]2[C@H]3O[C@]3(C)CC/C=C(/COC(=O)Cc3c(C)n(C(=O)c4ccc(Cl)cc4)c4ccc(OC)cc34)CC[C@@H]12 |  | 5.57 | 2 - 20 |
| C=C1C(=O)O[C@@H]2[C@H]3O[C@]3(C)CC/C=C(/COC(=O)c3sc4ccccc4c3Cl)CC[C@@H]12 |  | 5.68 | 2 - 20 |
